In ChEMBL document CHEMBL1124515, “3,7-Dideazapurine nucleosides. Synthesis and antitumor activity of 1-deazatubercidin and 2-chloro-2'-deoxy-3,7-dideazaadenosine” (1989):
The source made the active and inactive calls. The rule behind the calls is not given here.

Tests used:
[1] = species: Homo sapiens; test: Compound (1 x 10e-4 M) was evaluated in vitro for its ability to inhibit the growth of the human epidermoid carcinoma KB; Inactive until maximum tested concentration of 1xe-4 M; assay type: functional
[2] = test system: HL-60; test: Compound (1 x 10e-4 M) was evaluated in vitro for its ability to inhibit the growth of the human promyelocytic leukemia HL-60; Inactive until maximum tested concentration of 1xe-4 M; assay type: functional, cell-based
[3] = test system: L1210; test: Compound (1 x 10e-4 M) was evaluated in vitro for its ability to inhibit the growth of the murine leukemia L1210; Inactive until maximum tested concentration of 1xe-4 M; assay type: functional, cell-based; conditions: Mus musculus
[4] = test system: P388; test: Compound (1 x 10e-4 M) was evaluated in vitro for its ability to inhibit the growth of the murine leukemia P388; Inactive until maximum tested concentration of 1xe-4 M; assay type: functional, cell-based; conditions: Mus musculus
[5] = species: Homo sapiens; test: Compound (1 x 10e-4 M) was evaluated in vitro for its ability to inhibit the growth of the human epidermoid carcinoma KB; assay type: functional
Procedure, shortened: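 KB cells in exponential growth, in RPMI-1640 with antibiotics, 3 mM glutamine, 10 mM HEPES and 5% heat-inactivated newborn calf serum. Seeded at 5 × 10³ cells/well and exposed in quadruplicate to compound (DMSO ≤0.5% final), up to a maximum of 1×10^-4 M, for 48 h at 37 °C. [¹²⁵I]-5-iodo-2'-deoxyuridine plus 5-fluoro-2'-deoxyuridine then added for 18 h. Cells trypsin/EDTA-detached, filter-harvested and γ-counted. Inhibition expressed as % of control incorporation.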

Row | SMILES | ID50 [1] | ID50 [2] | ID50 [3] | ID50 [4] | ID50 [5]
1 | Nc1nccc2c1ccn2[C@H]1C[C@H](O)[C@@H](CO)O1 | Inactive until maximum tested concentration of 1xe-4 M | Inactive until maximum tested concentration of 1xe-4 M | Inactive until maximum tested concentration of 1xe-4 M | Inactive until maximum tested concentration of 1xe-4 M | –
2 | Nc1nccc2c1ccn2[C@@H]1O[C@H](CO)[C@@H](O)[C@H]1O | Inactive until maximum tested concentration of 1xe-4 M | Inactive until maximum tested concentration of 1xe-4 M | Inactive until maximum tested concentration of 1xe-4 M | Inactive until maximum tested concentration of 1xe-4 M | –
3 | Nc1nc(Cl)cc2c1ccn2[C@H]1C[C@H](O)[C@@H](CO)O1 | Inactive until maximum tested concentration of 1xe-4 M | Inactive until maximum tested concentration of 1xe-4 M | Inactive until maximum tested concentration of 1xe-4 M | Inactive until maximum tested concentration of 1xe-4 M | –
4 | Nc1nc(Cl)cc2c1ccn2[C@@H]1O[C@H](CO)[C@@H](O)[C@H]1O | Inactive until maximum tested concentration of 1xe-4 M | Inactive until maximum tested concentration of 1xe-4 M | Inactive until maximum tested concentration of 1xe-4 M | Inactive until maximum tested concentration of 1xe-4 M | –
5 | Nc1ncnc2c1ccn2[C@@H]1O[C@H](CO)[C@@H](O)[C@H]1O | – | – | – | – | 52 nM
